The list is not random: actives were taken first. Their share in the collection is about 2%.
PAD4 FP inh = human PAD4 inhibitors, primary screen, biochemical, fluorescence polarization, 1536-well format. 0.41% of 330,000 active. AID 485272, 2010. recombinant PAD4, RCA probe fluorescence polarization. inhibition, % at 6.36 µM. Protein-arginine deiminase type-4 (Homo sapiens), Q9UM07;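 active = percent inhibition above a cutoff equal to the mean of all tested compounds plus 3 SD, cut at about 15% in these data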
UCH37 DUB inh = inhibitors of human UCH37 deubiquitinase, primary screen, biochemical, Ub-AMC cleavage, fluorescence; Ubiquitin carboxyl-terminal hydrolase isozyme L5 (Homo sapiens), Q9Y5K5; purified proteasome/UCH37; inhibition, % (test concentration not listed); 0.33% of 330,000 active; AID 588478, 2011;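 active = mean inhibition over replicate wells above about 20%, limit read from the data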
Target sequence (Q9Y5K5 whole entry, looked up): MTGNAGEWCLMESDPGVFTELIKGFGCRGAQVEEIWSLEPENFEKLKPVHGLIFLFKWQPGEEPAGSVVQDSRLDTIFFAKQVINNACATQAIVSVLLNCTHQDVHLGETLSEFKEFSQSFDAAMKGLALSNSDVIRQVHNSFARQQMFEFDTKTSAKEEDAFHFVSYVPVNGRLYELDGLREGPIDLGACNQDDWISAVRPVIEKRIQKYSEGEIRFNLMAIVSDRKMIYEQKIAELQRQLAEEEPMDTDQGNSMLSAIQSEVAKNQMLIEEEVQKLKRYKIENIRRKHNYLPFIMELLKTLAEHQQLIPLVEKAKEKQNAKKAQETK
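Material: Human UCH37 enzyme supplied as purified proteasome complex | Schedule: 30 min compound-proteasome preincubation then 25 min substrate reaction, room temperature | Detection: AMC fluorescence from Ub-AMC cleavage, excitation 355 nm, emission 460 nm | Benchmarks: Wells without proteasome as full block, compound-free enzyme plus substrate as uninhibited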
Apaf1 inhib = inhibitors of human Apaf-1 apoptosome, primary screen, biochemical, DEVD-Rh110 fluorescence, uHTS; reconstituted apoptosome caspase-3 activity; inhibition, % at 20 µM; 0.71% of 330,000 active; active = inhibition of at least 40% at 20 µM
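Material: cell-free apoptosome with Apaf-1, procaspase-3 and caspase-9; Buffer or medium: Hepes pH 7.5 with detergent and BSA; Reagent: cytochrome c trigger plus (Z-DEVD)2-Rh110 caspase-3 substrate; Times: compound with Apaf-1, dATP, procaspase-3 30 min, then 50 min reaction, room temperature; Technique: Rh110 fluorescence intensity.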
Fh CTSL1 inh = Fasciola hepatica cathepsin L1 inhibitors, primary screen, counter-screen for PFM18AAP inhibitor project, biochemical, QFRET, fluorogenic peptide substrate; recombinant F. hepatica cathepsin L1, Z-Leu-Arg-MCA fluorescence; inhibition, % at 5.96 µM; 0.49% of 300,000 active;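 active = inhibition above the mean of all tested compounds plus 3 SD, set per screening campaign, cut at about 17% in these data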
GSTO1 inh = inhibitors of recombinant GSTO1, primary screen, counter-screen for RBBP9 inhibitor project, biochemical, fluorescence polarization | 1.1% of 300,000 active | activity-based probe fluorescence polarization | AID 1974, 2009 | Glutathione S-transferase omega-1 (Homo sapiens), P78417 | inhibition, % at 5.96 µM;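 active = inhibition above the campaign mean inhibition plus 3 SD, cut at about 35% in these data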
PP5 inh = PP5 phosphatase inhibitors, primary screen, biochemical, fluorescence | inhibition, % at 6.7 µM | purified PP5c, OMFP substrate fluorescence | 0.18% of 320,000 active | Serine/threonine-protein phosphatase 5 (Homo sapiens), P53041;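 active = inhibition above the campaign's mean inhibition across all tested compounds plus 3 SD, cut at about 9.5% in these data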
PAD4 confirm = human PAD4 inhibitors, confirmation, biochemical, fluorescence polarization | shares compounds with PAD4 FP inh | recombinant PAD4, RCA probe fluorescence polarization | inhibition, % at 6.36 µM | 28% of 1,200 active | AID 488796, 2010;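 active = mean inhibition across replicates above the hit cutoff set by the earlier primary screen, cut at about 15% in these data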;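 also: inhibitors block active-site labeling by the probe so polarization falls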
Hits are given with their value; – = inactive; · = no result shown.

SMILES	PAD4 FP inh	UCH37 DUB inh	Apaf1 inhib	Fh CTSL1 inh	GSTO1 inh	PP5 inh	PAD4 confirm
CC(=NNC(=O)c1ccccc1[N+](=O)[O-])c1ccc(Br)s1	·	–	·	·	·	·	·
Cn1c(/C(C#N)=C/c2ccc(-c3ccc(S(N)(=O)=O)cc3)o2)nc2ccccc21	28	–	·	–	–	–	21
Cc1nn(-c2ccccc2)c2c1C(c1ccncc1)C(C#N)=C(N)O2 (configuration not stated)	25	–	–	–	–	–	–
CN(C(=S)NC(=O)C12CC3CC(CC(C3)C1)C2)c1ccc(O)cc1	24	–	–	·	·	·	–
Cc1ccc2[nH]c3c(c2c1)CCCC3C(N)=O (configuration not stated)	–	–	–	–	–	–	·
O=[N+]([O-])c1c(Nc2ccc(O)cc2)cc(Cl)c2nonc12	22	–	–	–	–	–	–
CCSc1ccc(-c2nn(-c3ccccc3)cc2/C=C(/C#N)C(=O)NCCCOC)cc1	18	–	·	–	–	–	32
O=C(COC(=O)c1cc(-c2cccc3ccccc23)nc2ccccc12)NC1CCS(=O)(=O)C1 (configuration not stated)	65	–	–	–	–	–	24
N#CC(=NNc1ccc(OC(F)(F)F)cc1)C(N)=S	·	–	·	·	·	·	·
O=C(NN=Cc1ccccn1)c1ccncc1	·	–	·	·	·	·	·
CC[n+]1c(/C=C/Nc2ccccc2)oc2ccccc21	–	–	–	–	–	–	·
CCOC(=O)CC(/C(C)=N\O)c1ccccc1 (configuration not stated)	21	·	–	–	–	–	–
O=C(NN=C/C=C/c1cccc([N+](=O)[O-])c1)c1ccncc1	·	–	·	·	·	·	·
CCCc1c(O)nc(SCCN(CCC)CCC)[nH]c1=O	48	–	–	–	–	–	–
Cc1cccc2c1NC(C)CC2C (configuration not stated)	15	–	–	–	–	–	–
COc1cc(C(=O)c2nccc3cc(OC)c(OC)cc23)c([N+](=O)[O-])cc1OC	40	–	–	42	55	–	–
CN(C)c1ccc(/C=C(\C#N)C(=O)NCc2ccco2)cc1	–	–	–	–	–	–	·
CN(C)c1ccc(-n2cccc2C=Nn2cnnc2)cc1	·	–	·	·	·	·	·
CC(C)=C(NC(=O)c1ccccc1)C(=O)NN=Cc1ccc(O)cc1	·	–	·	·	·	·	·
CCOC(=O)C1=C(C)N=c2s/c(=C\c3ccc(OCC(=O)O)c(OC)c3)c(=O)n2C1c1ccc(OC)cc1 (configuration not stated)	15	·	–	–	–	–	–
CCc1cccc(NS(=O)(=O)c2ccc3c(c2)CCC(=O)N3)c1	16	–	–	–	–	–	–
CCN(C(=O)COC(=O)c1cc(-c2cccc3ccccc23)nc2ccccc12)C1CCS(=O)(=O)C1 (configuration not stated)	24	–	–	–	–	–	–
O=C(Nc1cccc2ncccc12)c1ccc([N+](=O)[O-])o1	–	–	–	–	–	–	·
N#C/C(=C\c1ccc(N2CCOCC2)o1)C(=O)NCCc1ccccc1	–	–	–	–	–	–	·
NC(N)=NN=Cc1ccc(Cl)c(Cl)c1	·	–	·	·	·	·	·
CC1(C)CC(=O)C(C=Nc2ccc(N)cc2)=C(O)C1	40	–	–	–	–	–	–
Cc1ccc2c(c1)-c1c(ssc1=S)C(C)(C)N2C(=O)CSc1nncn1C	17	–	–	–	–	–	22
CC1(C)CC(=O)/C(=C(\O)Cc2ccccc2)C(=NCCc2ccccc2)C1	·	–	·	·	·	·	·
CC(=NNC(=O)c1ccccc1F)c1cccc(NC(=O)c2ccccc2)c1	·	–	·	·	·	·	·
CN(CCO)S(=O)(=O)c1ccc2c(c1)C(=NO)c1cc(S(=O)(=O)N(C)CCO)ccc1-2	15	–	–	–	–	–	–

Bioassay records (PubChem)
